Published values pooled from the literature.
Compare with care: the assays were run in different laboratories.
Target: Serine/threonine-protein kinase 26 (STK26, Homo sapiens, UniProt Q9P289)

| SMILES | assay | system | setting | endpoint | value |
| --- | --- | --- | --- | --- | --- |
| O=c1[nH]c2ccccc2n1C1CCN(Cc2ccc(-c3[nH]c4cc5ncnc5cc4nc3-c3ccccc3)cc2)CC1 | cell-free assay | – | 0.5 µM | remaining signal | 102% |
| COc1ncccc1-c1cnn2ccc(N3CCN(C(=O)OC(C)C)CC3)nc12 | binding, competition with immobilised ligand | – | 1 µM | remaining binding | 92% |
| CC(C)(C)c1cc(C=C(C#N)C#N)cc(Br)c1O | enzyme activity, inhibitor | – | 0.5 µM | remaining activity | 95.2% |
| Cn1cc(-c2cc(F)cc(N3CCn4c(cc5c4CCCC5)C3=O)c2CO)cc(Nc2ccc(N3CCN(C4COC4)CC3)cn2)c1=O | enzyme activity, inhibitor | – | 0.1 µM | inhibition | 14% |
| Cn1cncc1[C@@](O)(COc1ccc(C#N)cc1-c1ccc(OC(F)(F)F)cc1)c1ccc(C#N)cc1 | cell-free assay, competition with immobilised ligand | – | 1 µM | remaining binding | 99% |
| CCN1CCN(Cc2ccc(NC(=O)c3ccc(C)c(/C=C/c4cnc5[nH]ccc5c4OC)c3)cc2C(F)(F)F)CC1 | target engagement in cells, inhibitor, chemoproteomics | A-375 | 50 nM | inhibition | -14.9% |
| Nc1ncc(-c2nc(N3CCOCC3)nc(N3CCOCC3)n2)c(C(F)F)n1 | binding, competition with immobilised ligand | – | 10 µM | remaining binding | 91% |
| N#CC1(c2ccccn2)CCN(Cc2cc(C(=O)O)c(=O)n3ccccc23)CC1 | cell-free assay, competition with immobilised ligand | – | 1 µM | remaining binding | 100% |
| Cc1nn(C)cc1-c1nc2c(N3CCN(Cc4ccc(Cl)cc4)CC3)c(Cl)cnc2[nH]1 | binding, competition with immobilised ligand | – | 1 µM | remaining binding | 100% |
